Laboratory results taken from ChEMBL document CHEMBL4689842, “EUbOPEN Chemogenomics Library wave 1” (2021).

What was measured:
Type in all cases: toxicity, cell-based
Fibroblast [1] = test: Multiplex assay against human fibroblast
In short: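 Cells stained live at seeding with Hoechst33342, BioTracker Green Microtubule Cytoskeleton Dye, MitoTracker Red and Annexin V Alexa Fluor 680 were imaged on a CQ1 microscope at 37°C and 5% CO2 after compound addition. Their classification by CellPathfinder machine-learning gating ran from Hoechst high-intensity objects versus normal cells, to healthy, pyknosed or fragmented nuclei among normal cells, to mitotic or apoptotic among pyknosed cells. Tubulin, mitochondrial-mass and membrane-permeability phenotypes are per cents of healthy-nucleus cells.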

U2OS = test: Incucyte cell viability with U2OS; details: human, 10 µM, compound concentration 10 uM; further: filed as whole numbers so only -1 and 0 and 1 occur
HEK-293T = test: Incucyte cell viability with HEK293T; details: human, 10 µM, compound concentration 10 uM; further: filed as whole numbers so only -1 and 0 and 1 occur
Fibroblast [2] = test: Incucyte cell viability with human fibroblast; details: 10 µM, compound concentration 10 uM; further: filed as whole numbers so only -1 and 0 and 1 occur
[3] = 12 h, 1 µM, compound concentration 1 uM, replicate 1
[4] = 12 h, 1 µM, compound concentration 1 uM, replicate 2
[5] = 12 h, 10 µM, compound concentration 10 uM, replicate 1
[6] = 12 h, 10 µM, compound concentration 10 uM, replicate 2
[7] = 24 h, 1 µM, compound concentration 1 uM, replicate 1
[8] = 24 h, 1 µM, compound concentration 1 uM, replicate 2
[9] = 24 h, 10 µM, compound concentration 10 uM, replicate 1
[10] = 24 h, 10 µM, compound concentration 10 uM, replicate 2
[11] = 0 h, replicate number 1, timepoint 0 hours
[12] = 6 h, replicate number 1, timepoint 6 hours
[13] = 12 h, replicate number 1, timepoint 12 hours
[14] = 18 h, replicate number 1, timepoint 18 hours
[15] = 24 h, replicate number 1, timepoint 24 hours
[16] = 24 h, replicate number 2, timepoint 24 hours

## Cc1c(Nc2ccc(S(=O)(=O)N3CCN(C)CC3)cc2F)nc2ccc(Nc3cnn(C4CC4)c3)cn2c1=O
Fibroblast [1]; [3]
  Population Apoptotic (%): 64%
  Population Fragmented Nuclei (%): 30%
  Population Healthy Nuclei (%): 50%
  Population Hoechst High Intensity Objects (%): 12%
  Population Membrane Permeable-Phenotype (%): 31%
  Population Mitochondria Different-Phenotype (%): 6%
  Population Mitotic Cells (%): 35%
  Population Normal (%): 87%
  Population Pyknosed Nuclei (%): 19%
  Population Tubulin-Different-Phenotype (%): 43%
  Total Cell Count: 263
Fibroblast [1]; [4]
  Population Apoptotic (%): 80%
  Population Fragmented Nuclei (%): 62%
  Population Healthy Nuclei (%): 24%
  Population Hoechst High Intensity Objects (%): 40%
  Population Membrane Permeable-Phenotype (%): 55%
  Population Mitochondria Different-Phenotype (%): 11%
  Population Mitotic Cells (%): 20%
  Population Normal (%): 59%
  Population Pyknosed Nuclei (%): 13%
  Population Tubulin-Different-Phenotype (%): 66%
  Total Cell Count: 62
Fibroblast [1]; [5]
  Population Apoptotic (%): 79%
  Population Fragmented Nuclei (%): 27%
  Population Healthy Nuclei (%): 58%
  Population Hoechst High Intensity Objects (%): 12%
  Population Membrane Permeable-Phenotype (%): 7%
  Population Mitochondria Different-Phenotype (%): 1%
  Population Mitotic Cells (%): 20%
  Population Normal (%): 87%
  Population Pyknosed Nuclei (%): 13%
  Population Tubulin-Different-Phenotype (%): 2%
  Total Cell Count: 288
Fibroblast [1]; [6]
  Population Apoptotic (%): 50%
  Population Fragmented Nuclei (%): 55%
  Population Healthy Nuclei (%): 40%
  Population Hoechst High Intensity Objects (%): 27%
  Population Membrane Permeable-Phenotype (%): 9%
  Population Mitochondria Different-Phenotype (%): 0%
  Population Mitotic Cells (%): 50%
  Population Normal (%): 72%
  Population Pyknosed Nuclei (%): 3%
  Population Tubulin-Different-Phenotype (%): 19%
  Total Cell Count: 72
Fibroblast [1]; [7]
  Population Apoptotic (%): 72%
  Population Fragmented Nuclei (%): 30%
  Population Healthy Nuclei (%): 53%
  Population Hoechst High Intensity Objects (%): 12%
  Population Membrane Permeable-Phenotype (%): 14%
  Population Mitochondria Different-Phenotype (%): 1%
  Population Mitotic Cells (%): 27%
  Population Normal (%): 87%
  Population Pyknosed Nuclei (%): 16%
  Population Tubulin-Different-Phenotype (%): 38%
  Total Cell Count: 257
Fibroblast [1]; [8]
  Population Apoptotic (%): 100%
  Population Fragmented Nuclei (%): 57%
  Population Healthy Nuclei (%): 31%
  Population Hoechst High Intensity Objects (%): 30%
  Population Membrane Permeable-Phenotype (%): 40%
  Population Mitochondria Different-Phenotype (%): 0%
  Population Mitotic Cells (%): 0%
  Population Normal (%): 69%
  Population Pyknosed Nuclei (%): 10%
  Population Tubulin-Different-Phenotype (%): 40%
  Total Cell Count: 68
Fibroblast [1]; [9]
  Population Apoptotic (%): 65%
  Population Fragmented Nuclei (%): 22%
  Population Healthy Nuclei (%): 63%
  Population Hoechst High Intensity Objects (%): 13%
  Population Membrane Permeable-Phenotype (%): 7%
  Population Mitochondria Different-Phenotype (%): 1%
  Population Mitotic Cells (%): 34%
  Population Normal (%): 86%
  Population Pyknosed Nuclei (%): 13%
  Population Tubulin-Different-Phenotype (%): 3%
  Total Cell Count: 293
Fibroblast [1]; [10]
  Population Apoptotic (%): 0%
  Population Fragmented Nuclei (%): 57%
  Population Healthy Nuclei (%): 38%
  Population Hoechst High Intensity Objects (%): 21%
  Population Membrane Permeable-Phenotype (%): 9%
  Population Mitochondria Different-Phenotype (%): 4%
  Population Mitotic Cells (%): 100%
  Population Normal (%): 78%
  Population Pyknosed Nuclei (%): 3%
  Population Tubulin-Different-Phenotype (%): 0%
  Total Cell Count: 73
U2OS; [11]
  Growth Rate: 0
U2OS; [12]
  Growth Rate: 0
U2OS; 6 h, replicate number 2, timepoint 6 hours
  Growth Rate: 1
U2OS; [13]
  Growth Rate: 0
U2OS; 12 h, replicate number 2, timepoint 12 hours
  Growth Rate: 1
U2OS; [14]
  Growth Rate: 0
U2OS; 18 h, replicate number 2, timepoint 18 hours
  Growth Rate: 1
U2OS; [15]
  Growth Rate: 0
U2OS; [16]
  Growth Rate: 1
HEK-293T; [11]
  Growth Rate: 1
HEK-293T; [12]
  Growth Rate: 0
HEK-293T; [13]
  Growth Rate: 0
HEK-293T; [14]
  Growth Rate: 0
HEK-293T; [15]
  Growth Rate: 0
Fibroblast [2]; 0 h, replicate number 2, timepoint 0 hours
  Growth Rate: 0
Fibroblast [2]; [12]
  Growth Rate: 0
Fibroblast [2]; [13]
  Growth Rate: 0
Fibroblast [2]; [14]
  Growth Rate: 0
Fibroblast [2]; [15]
  Growth Rate: 0
Fibroblast [2]; [16]
  Growth Rate: 1
